Test results taken from ChEMBL document CHEMBL3616436, “Synthesis, cytotoxicity and antimicrobial activity of thiourea derivatives incorporating 3-(trifluoromethyl)phenyl moiety” (Eur J Med Chem, 2015).
In brackets after ≈: the same amount, converted by molar mass.

System: Mycobacterium tuberculosis
Assay: Antimycobacterial activity against p-aminosalicylic acid/isonicotinic acid hydrazide/etambutol/rifampicin-resistant Mycobacterium tuberculosis Spec. 210
Assay type: functional
Procedure, shortened: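 Classical test-tube successive-dilution method in Youmans' modification of Proskauer and Beck liquid medium with 10% bovine serum. Inoculum came from 14-day cultures. DMSO stock was 10 mg/mL, diluted geometrically in medium. Tubes were incubated at 37 °C. Concentrations tested were 3.1, 6.2, 12.5, 25, 50 and 100 µg/ml. MIC is the minimum concentration inhibiting growth relative to compound-free tubes.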

Row | SMILES | MIC [µg/mL]
1 | FC(F)(F)c1cccc(NC(=S)Nc2cccc(Br)c2)c1 | 100 (≈ 267 µM)
2 | Fc1cccc(NC(=S)Nc2cccc(C(F)(F)F)c2)c1 | 25 (≈ 79.5 µM)
3 | FC(F)(F)c1cccc(NC(=S)NCCc2ccccc2)c1 | 50 (≈ 154 µM)
4 | FC(F)(F)c1cccc(NC(S)=NCc2ccccc2)c1 | 25 (≈ 80.6 µM)
5 | CSCCCNC(=S)Nc1cccc(C(F)(F)F)c1 | 50 (≈ 162 µM)
6 | FC(F)(F)c1cccc(NC(=S)Nc2ccccc2)c1 | 50 (≈ 169 µM)
7 | Fc1ccccc1NC(=S)Nc1cccc(C(F)(F)F)c1 | 100 (≈ 318 µM)
8 | Cc1ccc(NC(=S)Nc2cccc(C(F)(F)F)c2)cc1Cl | > 100
9 | Fc1ccc(NC(=S)Nc2cccc(C(F)(F)F)c2)cc1 | 25 (≈ 79.5 µM)
10 | N#Cc1ccc(NC(=S)Nc2cccc(C(F)(F)F)c2)cc1 | > 100
11 | CCCCc1ccc(NC(=S)Nc2cccc(C(F)(F)F)c2)c(C)c1 | 50 (≈ 136 µM)
12 | FC(F)(F)c1cccc(NC(S)=Nc2ccc(Cl)c(Cl)c2)c1 | 50 (≈ 137 µM)
13 | COc1cccc(NC(=S)Nc2cccc(C(F)(F)F)c2)c1 | > 100
14 | CCOC(=O)c1ccc(NC(=S)Nc2cccc(C(F)(F)F)c2)cc1 | > 100
15 | FC(F)(F)c1cccc(NC(=S)Nc2cccc(Cl)c2)c1 | 100 (≈ 302 µM)
16 | O=[N+]([O-])c1ccc(NC(=S)Nc2cccc(C(F)(F)F)c2)cc1 | 50 (≈ 146 µM)
17 | FC(F)(F)c1cccc(NC(=S)NCc2ccco2)c1 | > 100
18 | FC(F)(F)c1cccc(NC(=S)Nc2ccc(Cl)cc2)c1 | > 100
19 | CCNC(=S)Nc1cccc(C(F)(F)F)c1 | > 100
20 | C=C(C)CNC(=S)Nc1cccc(C(F)(F)F)c1 | > 100
21 | O=C(NC(=S)Nc1cccc(C(F)(F)F)c1)c1ccccc1 | > 100
22 | FC(F)(F)c1cccc(NC(=S)NC2CCCCC2)c1 | > 100
23 | Fc1ccc(NC(=S)Nc2cccc(C(F)(F)F)c2)cc1Cl | 50 (≈ 143 µM)
24 | NNC(=O)c1ccncc1 [ISONIAZID] | 6.25 (≈ 45.6 µM)
25 | COC(=O)c1ccccc1NC(=S)Nc1cccc(C(F)(F)F)c1 | > 100
